From ChEMBL document CHEMBL1811814, “Synthesis and evaluation of indole, pyrazole, chromone and pyrimidine based conjugates for tumor growth inhibitory activities--development of highly efficacious cytotoxic agents” (Eur J Med Chem, 2010)

Assays:
Assay type in all cases: functional
M14 [1] = test: Growth inhibition of human M14 cells
NCI-H460 [2] = test: Growth inhibition of human NCI-H460 cells
KM12 = test: Growth inhibition of human KM12 cells assessed tumor cell growth at 10^-5 M; design: scale not given: the % may be the effect or the level left
Method in brief: (§1)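 NCI 60-human-tumor-cell-line panel screen. Each compound was tested at a single concentration of 10^-5 M, and percent growth of tumor cells was recorded for each cell line. Growth inhibition was expressed from these percent-growth values.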

SK-OV-3 [3] = test: Growth inhibition of human SKOV3 cells
A498 = test: Growth inhibition of human A498 cells
SNB-19 [4] = test: Growth inhibition of human SNB19 cells
NCI-H226 = test: Growth inhibition of human NCI-H226 cells assessed tumor cell growth at 10^-5 M; design: scale not given: the % may be the effect or the level left; method in brief: as §1
T47D = test: Growth inhibition of human T47D cells assessed tumor cell growth at 10^-5 M; design: scale not given: the % may be the effect or the level left
Method in brief: (§2)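 Single-dose screen at 10^-5 M across the 60 human tumor cell line panel, run to NCI standards. The value is the percent growth of each cell line in the presence of compound. Compounds active at this dose moved on to five-concentration testing (10^-4 to 10^-8 M).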

SW-620 = test: Growth inhibition of human SW620 cells
MDA-MB-435 = test: Growth inhibition of human MDA-MB-435 cells
MCF7 = test: Growth inhibition of human MCF7 cells assessed tumor cell growth at 10^-5 M; design: scale not given: the % may be the effect or the level left; method in brief: as §1
EKVX [5] = test: Growth inhibition of human EKVX cells
SF-539 = test: Growth inhibition of human SF539 cells
OVCAR-3 [6] = test: Growth inhibition of human OVCAR3 cells assessed tumor cell growth at 10^-5 M; design: scale not given: the % may be the effect or the level left; method in brief: as §1
UO-31 = test: Growth inhibition of human UO31 cells assessed tumor cell growth at 10^-5 M; design: scale not given: the % may be the effect or the level left; method in brief: as §2
OVCAR-3 [7] = test: Growth inhibition of human OVCAR3 cells
MDA-MB-468 = test: Growth inhibition of human MDA-MB-468 cells
SF-268 = test: Growth inhibition of human SF268 cells
DU-145 = test: Growth inhibition of human DU145 cells assessed tumor cell growth at 10^-5 M; design: scale not given: the % may be the effect or the level left; method in brief: as §1
HCC 2998 = test: Growth inhibition of human HCC2998 cells
HCT-15 [8] = test: Growth inhibition of human HCT15 cells
TK-10 = test: Growth inhibition of human TK10 cells
IGROV-1 = test: Growth inhibition of human IGROV1 cells
Method in brief: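 Follow-up panel testing at five concentrations (10^-4, 10^-5, 10^-6, 10^-7 and 10^-8 M) across the 60 human tumor cell lines. GI50 was obtained for each line from the concentration-response data, with the panel average GI50 also reported.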

SN12C [9] = test: Growth inhibition of human SN12C cells assessed tumor cell growth at 10^-5 M; design: scale not given: the % may be the effect or the level left; method in brief: as §1
SF-295 = test: Growth inhibition of human SF295 cells
SNB-19 [10] = test: Growth inhibition of human SNB19 cells assessed tumor cell growth at 10^-5 M; design: scale not given: the % may be the effect or the level left; method in brief: as §2
CCRF-CEM = test: Growth inhibition of human CCRF-CEM cells assessed tumor cell growth at 10^-5 M; design: scale not given: the % may be the effect or the level left; method in brief: as §1
ACHN = test: Growth inhibition of human ACHN cells assessed tumor cell growth at 10^-5 M; design: scale not given: the % may be the effect or the level left; method in brief: as §1
OVCAR-4 [11] = test: Growth inhibition of human OVCAR4 cells assessed tumor cell growth at 10^-5 M; design: scale not given: the % may be the effect or the level left; method in brief: as §1
MOLT-4 = test: Growth inhibition of human MOLT4 cells
SR [12] = test: Growth inhibition of human SR cells
HT-29 = test: Growth inhibition of human HT-29 cells assessed tumor cell growth at 10^-5 M; design: scale not given: the % may be the effect or the level left; method in brief: as §1
SN12C [13] = test: Growth inhibition of human SN12C cells
SK-OV-3 [14] = test: Growth inhibition of human SKOV3 cells assessed tumor cell growth at 10^-5 M; design: scale not given: the % may be the effect or the level left; method in brief: as §1
[15] = Growth inhibition of human Hs 578T cells assessed tumor cell growth at 10^-5 M; design: scale not given: the % may be the effect or the level left; method in brief: as §1
UACC-62 = test: Growth inhibition of human UACC62 cells assessed tumor cell growth at 10^-5 M; design: scale not given: the % may be the effect or the level left; method in brief: as §2
A549 = test: Growth inhibition of human A549 cells
SR [16] = test: Growth inhibition of human SR cells assessed tumor cell growth at 10^-5 M; design: scale not given: the % may be the effect or the level left; method in brief: as §2
COLO 205 = test: Growth inhibition of human COLO205 cells assessed tumor cell growth at 10^-5 M; design: scale not given: the % may be the effect or the level left; method in brief: as §1
K562 = test: Growth inhibition of human K562 cells assessed tumor cell growth at 10^-5 M; design: scale not given: the % may be the effect or the level left; method in brief: as §1
SK-MEL-28 = test: Growth inhibition of human SK-MEL-28 cells assessed tumor cell growth at 10^-5 M; design: scale not given: the % may be the effect or the level left; method in brief: as §1
HCT-15 [17] = test: Growth inhibition of human HCT15 cells assessed tumor cell growth at 10^-5 M; design: scale not given: the % may be the effect or the level left; method in brief: as §1
Malme-3M = test: Growth inhibition of human MALME-3M cells
NCI-H460 [18] = test: Growth inhibition of human NCI-H460 cells assessed tumor cell growth at 10^-5 M; design: scale not given: the % may be the effect or the level left; method in brief: as §1
EKVX [19] = test: Growth inhibition of human EKVX cells assessed tumor cell growth at 10^-5 M; design: scale not given: the % may be the effect or the level left; method in brief: as §1
HOP-92 = test: Growth inhibition of human HOP92 cells assessed tumor cell growth at 10^-5 M; design: scale not given: the % may be the effect or the level left; method in brief: as §1
LOX IMVI = test: Growth inhibition of human LOXIMVI cells
M14 [20] = test: Growth inhibition of human M14 cells assessed tumor cell growth at 10^-5 M; design: scale not given: the % may be the effect or the level left; method in brief: as §1
PC-3 = test: Growth inhibition of human PC3 cells
SNB-75 = test: Growth inhibition of human SNB75 cells assessed tumor cell growth at 10^-5 M; design: scale not given: the % may be the effect or the level left; method in brief: as §2
OVCAR-5 = test: Growth inhibition of human OVCAR5 cells
OVCAR-4 [21] = test: Growth inhibition of human OVCAR4 cells
NCI/ADR-RES = test: Growth inhibition of human NCI/ADR-RES cells assessed tumor cell growth at 10^-5 M; design: scale not given: the % may be the effect or the level left; method in brief: as §1
[22] = Growth inhibition of human […] cells assessed tumor cell growth at 10^-5 M; design: scale not given: the % may be the effect or the level left; method in brief: as §1
[23] = read-out: LC50 (the source's name)

## CC1=NN(c2cccc(Cl)c2)C(=O)/C1=C\C=C\c1ccccc1
M14 [1]
  GI50: 1600 nM
M14 [1]; [23]
  CC50: 7.5 µM
NCI-H460 [2]
  GI50: 1600 nM
NCI-H460 [2]; [23]
  CC50: 6.4 µM
KM12
  Activity: 16.12%
SK-OV-3 [3]
  GI50: 3.2 µM
SK-OV-3 [3]; [23]
  CC50: > 100 µM
A498
  GI50: 17.7 µM
A498; [23]
  CC50: > 100 µM
SNB-19 [4]
  GI50: 5.6 µM
SNB-19 [4]; [23]
  CC50: > 100 µM
NCI-H226
  Activity: 3.87%
T47D
  Activity: 41.86%
SW-620
  GI50: 1700 nM
SW-620; [23]
  CC50: 6.7 µM
MDA-MB-435
  GI50: 2500 nM
MDA-MB-435; [23]
  CC50: > 100 µM
MCF7
  Activity: 5.42%
EKVX [5]
  GI50: 3000 nM
EKVX [5]; [23]
  CC50: > 100 µM
SF-539
  GI50: 2500 nM
SF-539; [23]
  CC50: > 100 µM
OVCAR-3 [6]
  Activity: 103.59%
UO-31
  Activity: 69.7%
OVCAR-3 [7]
  GI50: 2100 nM
OVCAR-3 [7]; [23]
  CC50: 8.9 µM
MDA-MB-468
  GI50: 1600 nM
MDA-MB-468; [23]
  CC50: 39.8 µM
SF-268
  GI50: 2300 nM
SF-268; [23]
  CC50: > 100 µM
DU-145
  Activity: 112.48%
HCC 2998
  GI50: 1900 nM
HCC 2998; [23]
  CC50: 6.3 µM
HCT-15 [8]
  GI50: 2200 nM
HCT-15 [8]; [23]
  CC50: > 100 µM
TK-10
  GI50: 3.1 µM
TK-10; [23]
  CC50: > 100 µM
IGROV-1
  GI50: 1600 nM
IGROV-1; [23]
  CC50: 16.5 µM
SN12C [9]
  Activity: 0.41%
SF-295
  GI50: 3.1 µM
SF-295; [23]
  CC50: > 100 µM
SNB-19 [10]
  Activity: 37.51%
CCRF-CEM
  Activity: 2.35%
ACHN
  Activity: -51.29%
OVCAR-4 [11]
  Activity: -20.79%
MOLT-4
  GI50: 3.1 µM
  LC50: > 100 µM
SR [12]
  GI50: 2300 nM
SR [12]; [23]
  CC50: > 100 µM
HT-29
  Activity: -29.51%
SN12C [13]
  GI50: 2400 nM
SN12C [13]; [23]
  CC50: > 100 µM
SK-OV-3 [14]
  Activity: 48.42%
[15]
  Activity: 132.74%
UACC-62
  Activity: 28.21%
A549
  GI50: 16.2 µM
A549; [23]
  CC50: > 100 µM
SR [16]
  Activity: 10.62%
COLO 205
  Activity: 11.57%
K562
  Activity: 76.92%
SK-MEL-28
  Activity: -76.48%
HCT-15 [17]
  Activity: 5%
Malme-3M
  GI50: 2700 nM
Malme-3M; [23]
  CC50: > 100 µM
NCI-H460 [18]
  Activity: 100.76%
EKVX [19]
  Activity: 87.07%
HOP-92
  Activity: 101.34%
LOX IMVI
  GI50: 1400 nM
LOX IMVI; [23]
  CC50: 6.7 µM
M14 [20]
  Activity: 14.42%
PC-3
  GI50: 2900 nM
PC-3; [23]
  CC50: > 100 µM
SNB-75
  Activity: 62.01%
OVCAR-5
  GI50: 2800 nM
OVCAR-5; [23]
  CC50: > 100 µM
OVCAR-4 [21]
  GI50: 3.3 µM
OVCAR-4 [21]; [23]
  CC50: > 100 µM
NCI/ADR-RES
  Activity: -17.49%
[22]
  Activity: 15.38%
